Measured values as given in ChEMBL document CHEMBL1134859, “Rapid synthesis of triazine inhibitors of inosine monophosphate dehydrogenase” (Bioorg Med Chem Lett, 2002).

Legend:
CCRF-CEM = test: Inhibitory activity against human T-lymphoblast CEM cell line using T cell proliferation assay; type: functional, cell-based
Method in brief: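 Human T-lymphoblast CEM cells were grown in RPMI 1640 with 10% heat-inactivated FBS and penicillin/streptomycin, then seeded at 3000 cells/well in 0.5% DMSO. Compounds were tested in triplicate from a 10 uM final top concentration in 3-fold serial dilutions. Cells were kept 72 h in humidified 5% CO2.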

[1] = target: Inosine-5'-monophosphate dehydrogenase 2 (Homo sapiens, UniProt P12268); test: Inhibition of human Inosine-5'-monophosphate dehydrogenase 2

| SMILES | IC50 (CCRF-CEM) [nM] | IC50 [1] [nM] |
| --- | --- | --- |
| COc1cc(Nc2nc(OCc3ccccc3)nc(-c3ccccc3)n2)ccc1-c1cnco1 | > 1000 | 32 |
| COc1cc(Nc2nc(-c3ccccc3)nc(N3CCC[C@@H]3CO)n2)ccc1-c1cnco1 | > 1000 | 78 |
| CNc1nc(Nc2ccc(-c3cnco3)c(OC)c2)nc(-c2cccc(C)c2)n1 | > 1000 | 130 |
| CNc1nc(Nc2ccc(-c3cnco3)c(OC)c2)nc(N2CCOCC2)n1 | > 1000 | 160 |
| COc1cc(Nc2nc(N)n(-c3ccccc3)n2)ccc1-c1cnco1 | > 1000 |  |
| COc1cc(Nc2nc(NCc3ccccc3)nc(-c3ccccc3)n2)ccc1-c1cnco1 | > 1000 | 410 |
| CNc1nc(Nc2ccc(-c3cnco3)c(OC)c2)nc(N2CCC[C@H]2CO)n1 | > 1000 | 130 |
| COc1cc(Nc2nc(O)nc(-c3ccccc3)n2)ccc1-c1cnco1 | 5900 | 18 |
| COc1cc(Nc2nc(-c3ccccc3)nc(N3CCOCC3)n2)ccc1-c1cnco1 | > 1000 | 190 |
| CNc1nc(Nc2ccc(-c3cnco3)c(OC)c2)nc(-c2ccccc2)n1 | > 1000 | 76 |
| COc1cc(Nc2nc(-c3ccccc3)nc(N3CCN(C=O)CC3)n2)ccc1-c1cnco1 | > 1000 | 160 |
| CNc1nc(Nc2ccc(-c3cnco3)c(OC)c2)nc(-c2ccccc2C)n1 | > 1000 | 310 |
| CNc1nc(Nc2ccc(-c3cnco3)c(OC)c2)nc(N2CCC[C@@H]2CO)n1 | > 1000 | 720 |
| COc1cc(Nc2nc(NCCCC(=O)O)nc(-c3ccccc3)n2)ccc1-c1cnco1 | > 1000 | 78 |
| COc1cc(Nc2nc(NCCc3ccccc3)nc(-c3ccccc3)n2)ccc1-c1cnco1 | > 1000 | > 1000 |
| CNc1nc(Nc2ccc(-c3cnco3)c(OC)c2)nc(-c2ccc(C)cc2)n1 | > 1000 | 170 |
| COc1cc(Nc2nc(-c3ccccc3)nc(N3CCC[C@H]3CO)n2)ccc1-c1cnco1 | > 1000 | 72 |
| COC[C@@H]1CCCN1c1nc(Nc2ccc(-c3cnco3)c(OC)c2)nc(-c2ccccc2)n1 | > 1000 | 290 |
| COc1cc(Nc2nc(NCC(=O)O)nc(-c3ccccc3)n2)ccc1-c1cnco1 | > 1000 | 250 |
| COc1cc(Nc2nc(-c3ccccc3)nc(N3CCN(C)CC3)n2)ccc1-c1cnco1 | > 1000 | 330 |

Other lines, results leading:

| IC50 (CCRF-CEM) [nM] | IC50 [1] [nM] | SMILES |
| --- | --- | --- |
| > 1000 | 130 | COc1cc(Nc2nc(NCCC(=O)O)nc(-c3ccccc3)n2)ccc1-c1cnco1 |
| > 1000 | 390 | CNc1nc(Nc2ccc(-c3cnco3)c(OC)c2)nc(N2CCC[C@H]2COC)n1 |
| 2400 | 58 | COc1cc(Nc2nc(NCCc3cccnc3)nc(-c3ccccc3)n2)ccc1-c1cnco1 |
| > 1000 | 54 | COc1cc(Nc2nc(N)nc(-c3ccccc3)n2)ccc1-c1cnco1 |
| > 1000 | 57 | CNc1nc(Nc2ccc(-c3cnco3)c(OC)c2)nc(-c2ccco2)n1 |
| > 1000 | 620 | CNc1nc(NC)nc(Nc2ccc(-c3cnco3)c(OC)c2)n1 |
| > 1000 | 270 | COc1cc(Nc2nc(-c3ccccc3)nc(N(C)C)n2)ccc1-c1cnco1 |
| > 1000 | 41 | COc1nc(Nc2ccc(-c3cnco3)c(OC)c2)nc(-c2ccccc2)n1 |
| 3500 | 45 | COc1cc(Nc2nncc(-c3ccccc3)n2)ccc1-c1cnco1 |
| 390 |  | COc1c(C)c2c(c(O)c1C/C=C(\C)CCC(=O)O)C(=O)OC2 [MYCOPHENOLIC ACID] |
